ChEMBL document CHEMBL1145636, “Discovery of a novel and potent series of thieno[3,2-b]pyridine-based inhibitors of c-Met and VEGFR2 tyrosine kinases” (Bioorg Med Chem Lett, 2008)

Legend:
[1] = molecular target: Vascular endothelial growth factor receptor 2 (Homo sapiens, UniProt P35968); assay: Inhibition of GST tagged VEGFR2 expressed in Sf9 cells
How it was run: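 GST-fused VEGFR2 catalytic domain, baculovirus-expressed in Sf9 cells (MOI 0.1), glutathione-agarose purified; 5 nM enzyme preincubated with inhibitor and Mg-ATP on ice 4 min, then reacted on immobilized poly(Glu4,Tyr) at 30 °C for 10 min in 60 mM Hepes pH 7.5, MgCl2/MnCl2; ATP 0.6 (2× Km); Eu anti-phosphotyrosine TR-fluorescence; seven concentrations in triplicate, four-parameter IC50 fit.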

[2] = molecular target: T1, Hepatocyte growth factor receptor (Homo sapiens, UniProt P08581); assay: Inhibition of TPR-Met fusion protein assessed as Y1230-34-35 phosphorylation
Target sequence in this assay (P08581 25-1390 limits assumed): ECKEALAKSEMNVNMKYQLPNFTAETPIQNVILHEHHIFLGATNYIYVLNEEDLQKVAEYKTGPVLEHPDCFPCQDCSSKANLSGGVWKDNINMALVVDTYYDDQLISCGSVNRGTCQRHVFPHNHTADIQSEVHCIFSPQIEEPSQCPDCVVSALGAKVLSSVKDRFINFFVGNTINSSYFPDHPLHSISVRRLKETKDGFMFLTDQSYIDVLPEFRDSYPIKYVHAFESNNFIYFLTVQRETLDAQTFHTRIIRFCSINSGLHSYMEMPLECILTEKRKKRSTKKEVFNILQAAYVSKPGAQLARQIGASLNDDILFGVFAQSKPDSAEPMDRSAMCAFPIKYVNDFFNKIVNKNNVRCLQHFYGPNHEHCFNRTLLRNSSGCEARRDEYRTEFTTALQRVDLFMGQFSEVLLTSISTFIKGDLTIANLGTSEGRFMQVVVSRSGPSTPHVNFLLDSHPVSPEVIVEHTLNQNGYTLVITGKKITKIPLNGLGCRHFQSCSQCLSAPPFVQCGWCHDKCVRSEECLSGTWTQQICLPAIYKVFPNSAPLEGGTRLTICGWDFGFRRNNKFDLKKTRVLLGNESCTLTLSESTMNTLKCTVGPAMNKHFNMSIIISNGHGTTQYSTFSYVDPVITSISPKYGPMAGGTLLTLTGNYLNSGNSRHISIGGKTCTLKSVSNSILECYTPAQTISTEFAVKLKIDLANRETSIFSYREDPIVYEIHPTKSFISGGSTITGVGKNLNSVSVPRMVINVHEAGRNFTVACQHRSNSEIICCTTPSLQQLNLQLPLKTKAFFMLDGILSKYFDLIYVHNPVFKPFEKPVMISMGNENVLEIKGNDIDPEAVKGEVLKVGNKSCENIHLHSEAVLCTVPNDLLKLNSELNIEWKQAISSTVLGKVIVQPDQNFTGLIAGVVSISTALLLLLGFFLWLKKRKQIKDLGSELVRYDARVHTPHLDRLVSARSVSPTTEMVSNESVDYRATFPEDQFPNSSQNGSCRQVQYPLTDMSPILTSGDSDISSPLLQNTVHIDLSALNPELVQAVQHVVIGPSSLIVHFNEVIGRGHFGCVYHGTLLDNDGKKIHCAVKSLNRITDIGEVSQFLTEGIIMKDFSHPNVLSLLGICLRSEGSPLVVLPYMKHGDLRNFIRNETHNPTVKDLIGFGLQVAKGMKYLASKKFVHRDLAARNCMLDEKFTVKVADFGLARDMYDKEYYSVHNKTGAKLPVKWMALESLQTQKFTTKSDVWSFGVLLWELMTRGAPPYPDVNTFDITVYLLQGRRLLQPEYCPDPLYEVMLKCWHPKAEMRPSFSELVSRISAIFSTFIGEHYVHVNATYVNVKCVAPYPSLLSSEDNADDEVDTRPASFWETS

[3] = molecular target: T1, Hepatocyte growth factor receptor; assay: Inhibition of GST tagged c-Met expressed in High Five cells
Target sequence in this assay (P08581 whole entry, the tested form may be a part): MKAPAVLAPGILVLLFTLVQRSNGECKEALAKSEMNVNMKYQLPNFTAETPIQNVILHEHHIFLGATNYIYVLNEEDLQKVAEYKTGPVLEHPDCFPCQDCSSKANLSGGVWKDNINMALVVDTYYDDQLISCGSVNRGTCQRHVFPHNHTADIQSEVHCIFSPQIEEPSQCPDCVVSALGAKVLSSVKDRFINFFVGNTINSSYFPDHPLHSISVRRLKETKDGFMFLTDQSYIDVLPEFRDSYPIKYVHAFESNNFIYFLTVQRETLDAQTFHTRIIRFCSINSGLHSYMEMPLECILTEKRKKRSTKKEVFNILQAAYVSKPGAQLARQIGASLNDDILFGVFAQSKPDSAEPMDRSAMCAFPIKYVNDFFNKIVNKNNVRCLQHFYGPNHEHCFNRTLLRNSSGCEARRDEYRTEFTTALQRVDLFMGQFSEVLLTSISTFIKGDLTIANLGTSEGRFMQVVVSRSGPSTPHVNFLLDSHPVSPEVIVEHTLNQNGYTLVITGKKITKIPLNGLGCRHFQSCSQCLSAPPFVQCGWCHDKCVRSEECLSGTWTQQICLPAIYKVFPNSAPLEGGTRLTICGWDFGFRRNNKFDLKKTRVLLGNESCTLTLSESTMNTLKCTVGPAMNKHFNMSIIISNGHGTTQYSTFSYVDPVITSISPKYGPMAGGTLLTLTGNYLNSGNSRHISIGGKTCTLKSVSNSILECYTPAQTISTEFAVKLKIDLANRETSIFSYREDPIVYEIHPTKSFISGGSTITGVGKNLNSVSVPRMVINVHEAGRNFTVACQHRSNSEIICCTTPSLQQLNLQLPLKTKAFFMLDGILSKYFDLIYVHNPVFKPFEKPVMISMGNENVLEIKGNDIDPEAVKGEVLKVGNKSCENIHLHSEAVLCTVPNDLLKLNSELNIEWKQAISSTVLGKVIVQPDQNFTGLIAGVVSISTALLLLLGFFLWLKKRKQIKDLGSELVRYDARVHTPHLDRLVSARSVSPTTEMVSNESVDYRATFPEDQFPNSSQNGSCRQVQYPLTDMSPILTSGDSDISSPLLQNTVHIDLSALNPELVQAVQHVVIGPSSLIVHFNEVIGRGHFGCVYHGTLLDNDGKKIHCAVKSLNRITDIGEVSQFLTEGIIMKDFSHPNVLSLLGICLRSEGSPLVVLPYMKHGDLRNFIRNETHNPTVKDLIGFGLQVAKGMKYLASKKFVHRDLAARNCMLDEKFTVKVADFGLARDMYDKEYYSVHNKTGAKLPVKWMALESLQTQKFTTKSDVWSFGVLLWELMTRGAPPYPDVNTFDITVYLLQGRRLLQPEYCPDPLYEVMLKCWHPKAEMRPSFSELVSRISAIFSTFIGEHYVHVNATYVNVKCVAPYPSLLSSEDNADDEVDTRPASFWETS

Chain of Vascular endothelial growth factor receptor 2 (P35968 whole entry, the tested form may be a part): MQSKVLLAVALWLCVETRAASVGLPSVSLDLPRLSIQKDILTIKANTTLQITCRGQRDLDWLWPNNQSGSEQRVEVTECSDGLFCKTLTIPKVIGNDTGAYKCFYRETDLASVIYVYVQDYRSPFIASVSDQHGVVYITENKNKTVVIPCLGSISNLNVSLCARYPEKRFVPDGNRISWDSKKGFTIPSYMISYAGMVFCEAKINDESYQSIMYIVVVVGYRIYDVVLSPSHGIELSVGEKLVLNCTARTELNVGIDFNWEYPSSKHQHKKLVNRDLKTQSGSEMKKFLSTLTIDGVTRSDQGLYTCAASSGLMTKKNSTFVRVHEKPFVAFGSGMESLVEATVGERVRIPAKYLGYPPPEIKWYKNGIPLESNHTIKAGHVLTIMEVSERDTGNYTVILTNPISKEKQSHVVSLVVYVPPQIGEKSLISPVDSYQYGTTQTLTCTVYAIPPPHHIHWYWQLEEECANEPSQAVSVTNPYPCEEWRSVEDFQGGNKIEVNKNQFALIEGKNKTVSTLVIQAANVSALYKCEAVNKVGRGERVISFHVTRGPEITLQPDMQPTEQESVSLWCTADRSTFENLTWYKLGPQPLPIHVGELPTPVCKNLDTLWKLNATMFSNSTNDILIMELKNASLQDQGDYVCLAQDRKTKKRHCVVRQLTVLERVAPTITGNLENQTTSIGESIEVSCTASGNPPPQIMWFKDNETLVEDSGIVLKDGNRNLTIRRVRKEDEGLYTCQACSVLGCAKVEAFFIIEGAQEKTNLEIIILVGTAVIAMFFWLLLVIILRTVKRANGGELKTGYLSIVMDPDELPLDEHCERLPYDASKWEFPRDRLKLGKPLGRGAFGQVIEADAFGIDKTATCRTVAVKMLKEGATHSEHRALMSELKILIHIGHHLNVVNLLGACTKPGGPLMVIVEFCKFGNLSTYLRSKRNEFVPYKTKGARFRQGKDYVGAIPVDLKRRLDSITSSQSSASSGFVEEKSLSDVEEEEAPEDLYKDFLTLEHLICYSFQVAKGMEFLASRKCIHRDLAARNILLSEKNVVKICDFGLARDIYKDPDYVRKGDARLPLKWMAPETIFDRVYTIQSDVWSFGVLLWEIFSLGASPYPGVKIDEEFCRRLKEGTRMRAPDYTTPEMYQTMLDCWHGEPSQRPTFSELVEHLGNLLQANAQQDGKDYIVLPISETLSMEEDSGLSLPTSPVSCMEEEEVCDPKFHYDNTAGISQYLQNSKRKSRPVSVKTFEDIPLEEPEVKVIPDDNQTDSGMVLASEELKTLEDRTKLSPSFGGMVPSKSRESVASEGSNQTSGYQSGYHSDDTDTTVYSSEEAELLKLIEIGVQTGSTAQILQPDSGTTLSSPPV

Row | IC50 [1] | IC50 [2] | IC50 [3] | Compound
1 | 17 nM |  |  | O=C(Cc1ccccc1)NC(=S)Nc1ccc(Oc2ccnc3cc(-c4ccccn4)sc23)c(F)c1
2 | 17 nM | 28 nM | 65 nM | O=C(Cc1ccccc1)NC(=S)Nc1ccc(Oc2ccnc3cc(-c4nccs4)sc23)c(F)c1
3 | 593 nM |  | 74 nM | O=C(Cc1ccccc1)NC(=S)Nc1ccc(Oc2ccnc3cc(-c4ccoc4)sc23)c(F)c1
4 | 561 nM |  |  | CC(O)c1cc2nccc(Oc3ccc(NC(=S)NC(=O)Cc4ccccc4)cc3F)c2s1 (stereo not drawn)
5 | 133 nM |  |  | CNC(=O)c1cc2nccc(Oc3ccc(NC(=S)NC(=O)Cc4ccccc4)cc3F)c2s1
6 | 25 nM | 35 nM | 108 nM | CCn1ccnc1-c1cc2nccc(Oc3ccc(NC(=S)NC(=O)Cc4ccccc4)cc3F)c2s1
7 | 90 nM |  |  | COC(=O)c1cc2nccc(Oc3ccc(NC(=S)NC(=O)Cc4ccccc4)cc3F)c2s1
8 | 32 nM |  |  | COc1cc2nccc(Oc3ccc(NC(=S)NC(=O)Cc4ccccc4)cc3F)c2cc1OC
9 | 32 nM |  |  | O=C(Cc1ccccc1)NC(=S)Nc1ccc(Oc2ccnc3cc(-c4cccs4)sc23)c(F)c1
10 | 19 nM |  |  | CN(C)C(=O)c1cc2nccc(Oc3ccc(NC(=S)NC(=O)Cc4ccccc4)cc3F)c2s1
11 | 94 nM |  |  | O=C(Cc1ccccc1)NC(=S)Nc1ccc(Oc2ccnc3cc(-c4ncccn4)sc23)c(F)c1
12 | 127 nM |  | 130 nM | O=C(Cc1ccccc1)NC(=S)Nc1ccc(Oc2ccnc3cc(C(=O)c4ccco4)sc23)c(F)c1
13 | 31 nM | 108 nM | 49 nM | Cn1cccc1-c1cc2nccc(Oc3ccc(NC(=S)NC(=O)Cc4ccccc4)cc3F)c2s1
14 | 25 nM |  | 24 nM | Cn1cc(-c2cc3nccc(Oc4ccc(NC(=S)NC(=O)Cc5ccccc5)cc4F)c3s2)cn1
